Measurements: article PMC1557817 (Nucleic Acids Research, 2006)
pKd: −log10 of the molar value. Where two headings read alike, the source gives them in different places.

Tests used:
human eRF3 = human eRF3 (Homo sapiens, UniProt P15170); test: ITC binding of ligands to eRF3
In short: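 Run at 25°C in phosphate buffer pH 7.5 (25 mM K2HPO4, 0.1 M KCl, 10% glycerol, 1 mM DTT), MgCl2 0–10 mM. Cell: 6–15 μM His-tagged human eRF3 (aa 139–637), alone or with full-length eRF1, both E. coli-expressed. Syringe: ligand at 50–300 μM, 10 μl injections. Dilution heat subtracted; one-set-of-sites fit gave Ka and ΔH; ΔG and ΔS calculated; 2–4 repeats.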

prokaryotic RF3 = details: 5 mM Mg^2+ ref 28; cited from earlier work
S.pombe eRF3 = details: 2.0–2.5 mM Mg^2+ ref 24; cited from earlier work
eRF3•GDP = eRF3•GDP (Homo sapiens, UniProt P15170); test: ITC binding of ligands to the eRF3•GDP complex; details: absence of eRF1
eRF1•eRF3 = eRF1•eRF3 (Homo sapiens, UniProt P15170); test: ITC binding of guanine nucleotides to the eRF1•eRF3 complex
eRF1•eRF3•GDP = eRF1•eRF3•GDP (Homo sapiens, UniProt P15170); test: Displacement ITC: eRF1•eRF3 saturated with GDP titrated with GTP; details: Tris buffer, 2 mM Mg^2+, competitive ligand binding model
In short: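 Proteins: human eRF1 and truncated human eRF3 (aa 139–637), both with a C-terminal His6 tag, expressed in E. coli, purified by Ni-NTA then anion exchange, and dialysed into assay buffer. Method: eRF1•eRF3 in the cell was saturated with one HPLC-purified nucleotide, then titrated with 10 μl aliquots of the other. K2 = Kapp(1 + K1[L1]). Run at 25°C, pH 7.5; dilution heats subtracted; 2–4 runs.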

[1] = biological target: truncated human eRF3 (amino acids 139-637), C-terminal hexahistidine (human) (UniProt P15170); test: ITC
[2] = biological target: truncated human eRF3 (amino acids 139-637), C-terminal hexahistidine (human) (UniProt P15170); test: ITC; remark: listed apart in the source

For `Nc1nc2c(ncn2[C@@H]2O[C@H](COP(=O)(O)OP(=O)(O)O)[C@@H](O)[C@H]2O)c(=O)[nH]1` [GDP], the “fold increase of Kd at 2 mM Mg^2+ versus absence of Mg^2+” value (human eRF3; both phosphate and Tris buffers) is listed as 1.7 fold, the pKd (prokaryotic RF3) is listed as 8.26 and the “affinity of GDP for yeast eRF3 (in words)” value (S.pombe eRF3) is listed as “lost”.
With `Nc1nc2c(ncn2[C@@H]2O[C@H](COP(=O)(O)OP(=O)(O)OP(=O)(O)O)[C@@H](O)[C@H]2O)c(=O)[nH]1` [GTP] the “GTP binding to eRF3 (in words)” value (human eRF3; phosphate or Tris, absence and presence of 2 mM Mg^2+) was “failed to reveal any measurable GTP binding”, the “GTP binding to eRF3•GDP (in words)” value (eRF3•GDP) was “no binding was detected” and the “constant of GTP binding relative to that of GDP binding” value (eRF1•eRF3; 2.0 mM Mg^2+) was “four times higher”. The “GTP binding, direct titration (in words)” value (eRF1•eRF3; Tris buffer) was “signal is too low to be measured directly”, the “fold increase of GTP affinity by Mg^2+” value (eRF1•eRF3; physiological Mg^2+ versus absence of Mg^2+) was 6 fold and the GTP binding constant (eRF1•eRF3•GDP) was 1.8e+06 M⁻¹.
Work on “human eRF1 (wild-type), C-terminal hexahistidine (from UniProt P62495 1-437) (natural protein)” yielded a dHobs (observed, not corrected for protonation) [1] of -56.5 kJ/mol, a dHobs (observed, not corrected for protonation) [2] of -80.3 kJ/mol and a stoichiometry N [2] of 0.47.
